Measurements as given in ChEMBL document CHEMBL3862037 (J Med Chem, 2016).

Legend:
[1] = species on record: Rattus norvegicus; test: Selectivity index, ratio of Ki for SERT in Sprague-Dawley rat brain stem membranes to Ki for DAT in Sprague-Dawley rat brain membranes; format: cell membranes
[2] = Displacement of [3H]nisoxetine from NET in Sprague-Dawley rat frontal cortex membranes incubated for 180 mins by radioligand binding assay; parameters: species or system Membrane
[3] = species on record: Rattus norvegicus; test: Selectivity index, ratio of Ki for NET in Sprague-Dawley rat frontal cortex membranes to Ki for DAT in Sprague-Dawley rat brain membranes; format: cell membranes
[4] = target: Sodium-dependent dopamine transporter (Rattus norvegicus, UniProt P23977); test: Displacement of [3H]WIN35,428 from DAT in Sprague-Dawley rat brain membranes incubated for 120 mins by radioligand binding assay; format: cell membranes, Membrane
[5] = target: Sodium-dependent serotonin transporter (Rattus norvegicus, UniProt P31652); test: Displacement of [3H]citalopram from SERT in Sprague-Dawley rat brain stem membranes incubated for 60 mins by radioligand binding assay; format: tissue-based
[6] = target: T1, D(4) dopamine receptor (Homo sapiens, UniProt P21917); test: Displacement of [3H]N-methylspiperone from human D4R expressed in HEK293 cell membranes incubated for 1 hr by radioligand binding assay
T1 sequence (P21917 whole entry): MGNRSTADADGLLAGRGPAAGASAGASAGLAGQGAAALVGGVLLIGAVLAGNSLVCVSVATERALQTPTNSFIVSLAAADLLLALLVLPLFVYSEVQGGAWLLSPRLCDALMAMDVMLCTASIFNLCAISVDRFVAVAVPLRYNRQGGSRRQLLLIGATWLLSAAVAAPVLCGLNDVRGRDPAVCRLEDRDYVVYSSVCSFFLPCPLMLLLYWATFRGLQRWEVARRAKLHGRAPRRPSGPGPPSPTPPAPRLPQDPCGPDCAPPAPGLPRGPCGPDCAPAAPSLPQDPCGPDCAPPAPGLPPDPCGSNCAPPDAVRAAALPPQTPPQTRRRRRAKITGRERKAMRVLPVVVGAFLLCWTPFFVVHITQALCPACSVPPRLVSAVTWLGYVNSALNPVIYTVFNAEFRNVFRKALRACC
Outline: (§1)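 Membranes from HEK293 cells stably expressing human D2R (20 µg protein) or D4R (30 µg protein). Buffer: EBSS with 0.2 mM sodium metabisulfite and 0.4 nM [3H]N-methylspiperone. Test compound at 11 half-log dilutions (100 µM–100 pM or 10 µM–10 pM) in 30% DMSO vehicle. Incubated 1 h at room temperature; nonspecific binding with 10 µM butaclamol.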

[7] = target: D(2) dopamine receptor (Homo sapiens, UniProt P14416); test: Displacement of [3H]N-methylspiperone from human D2R expressed in HEK293 cell membranes incubated for 1 hr by radioligand binding assay; outline: as §1
[8] = Stability in mouse liver microsomes assessed as compound degradation at 10 uM in presence of NADPH regenerating system measured < 30 mins mins by LC/MS/MS method; format: ADME; details: 0.5 h
Outline: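 Mouse liver microsomes (0.5 mg/mL) in 100 mM potassium phosphate pH 7.4 with NADPH regenerating system. Compound at 10 µM final; testosterone as positive control. Parent compound loss followed over time by LC/MS/MS on a C18 column with formic acid/acetonitrile gradient.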

[9] = target: D(3) dopamine receptor (Homo sapiens, UniProt P35462); test: Displacement of [3H]N-methylspiperone from human D3R expressed in HEK293 cell membranes incubated for 1 hr by radioligand binding assay
[10] = target: Sigma non-opioid intracellular receptor 1 (Cavia porcellus, UniProt Q60492); test: Displacement of [3H](+)-pentazocine from sigma1 receptor in whole-guinea pig brain minus cerebellum homogenates incubated for 120 mins by radioligand binding assay
Outline: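 Guinea pig whole-brain (minus cerebellum) membranes, 8.0 mg OWW per tube, in 50 mM Tris-HCl pH 8.0 with 3 nM [3H](+)-pentazocine. Incubated 120 min at room temperature. Nonspecific binding defined by haloperidol. Stopped by GF/B filtration and scintillation counting. IC50 from nonlinear regression, converted to Ki. At least three independent experiments, each in triplicate.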

Sodium-dependent dopamine transporter, sequence (P23977 whole entry): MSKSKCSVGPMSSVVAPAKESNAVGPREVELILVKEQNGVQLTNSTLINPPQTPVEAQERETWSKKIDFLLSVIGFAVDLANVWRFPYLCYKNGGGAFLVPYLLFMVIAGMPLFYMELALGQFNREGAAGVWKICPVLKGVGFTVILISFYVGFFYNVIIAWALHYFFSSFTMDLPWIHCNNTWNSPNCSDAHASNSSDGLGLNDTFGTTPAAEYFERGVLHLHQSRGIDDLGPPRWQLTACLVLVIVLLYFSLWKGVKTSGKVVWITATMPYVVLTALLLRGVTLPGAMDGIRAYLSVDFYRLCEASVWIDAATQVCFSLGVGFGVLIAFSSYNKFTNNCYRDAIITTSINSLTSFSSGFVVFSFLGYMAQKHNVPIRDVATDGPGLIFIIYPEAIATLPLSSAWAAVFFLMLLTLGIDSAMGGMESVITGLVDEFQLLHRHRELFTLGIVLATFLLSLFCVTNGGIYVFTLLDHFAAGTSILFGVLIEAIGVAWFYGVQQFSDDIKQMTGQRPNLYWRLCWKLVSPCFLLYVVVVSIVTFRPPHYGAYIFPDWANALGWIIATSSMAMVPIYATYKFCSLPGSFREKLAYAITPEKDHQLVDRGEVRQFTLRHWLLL
Sodium-dependent serotonin transporter, sequence (P31652 whole entry): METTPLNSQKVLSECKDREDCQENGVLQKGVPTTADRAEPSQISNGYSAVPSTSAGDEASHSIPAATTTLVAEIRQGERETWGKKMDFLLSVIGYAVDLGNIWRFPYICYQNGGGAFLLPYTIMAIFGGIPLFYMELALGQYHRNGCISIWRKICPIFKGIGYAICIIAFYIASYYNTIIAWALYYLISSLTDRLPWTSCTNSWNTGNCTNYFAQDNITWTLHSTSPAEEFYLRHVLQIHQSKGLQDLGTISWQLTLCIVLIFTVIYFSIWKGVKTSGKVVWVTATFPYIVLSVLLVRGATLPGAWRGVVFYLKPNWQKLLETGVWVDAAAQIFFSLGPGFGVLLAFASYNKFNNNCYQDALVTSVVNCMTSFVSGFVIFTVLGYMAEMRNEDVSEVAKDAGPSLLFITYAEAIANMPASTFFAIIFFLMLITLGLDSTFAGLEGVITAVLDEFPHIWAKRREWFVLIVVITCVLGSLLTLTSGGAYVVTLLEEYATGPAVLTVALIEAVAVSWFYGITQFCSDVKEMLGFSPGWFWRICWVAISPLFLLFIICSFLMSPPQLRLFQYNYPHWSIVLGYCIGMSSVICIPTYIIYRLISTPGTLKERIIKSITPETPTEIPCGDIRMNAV
D(2) dopamine receptor, sequence (P14416 whole entry): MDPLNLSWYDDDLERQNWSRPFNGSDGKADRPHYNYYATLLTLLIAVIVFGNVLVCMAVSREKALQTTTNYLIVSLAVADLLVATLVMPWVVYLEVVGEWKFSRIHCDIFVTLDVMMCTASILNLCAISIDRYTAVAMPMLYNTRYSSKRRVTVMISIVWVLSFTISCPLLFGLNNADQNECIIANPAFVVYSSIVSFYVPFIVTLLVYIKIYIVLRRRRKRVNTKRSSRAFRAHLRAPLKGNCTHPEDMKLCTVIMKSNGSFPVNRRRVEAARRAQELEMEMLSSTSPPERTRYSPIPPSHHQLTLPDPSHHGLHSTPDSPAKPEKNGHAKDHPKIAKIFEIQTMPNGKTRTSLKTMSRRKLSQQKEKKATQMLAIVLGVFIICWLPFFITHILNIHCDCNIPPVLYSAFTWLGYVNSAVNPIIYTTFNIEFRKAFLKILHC
D(3) dopamine receptor, sequence (P35462 whole entry): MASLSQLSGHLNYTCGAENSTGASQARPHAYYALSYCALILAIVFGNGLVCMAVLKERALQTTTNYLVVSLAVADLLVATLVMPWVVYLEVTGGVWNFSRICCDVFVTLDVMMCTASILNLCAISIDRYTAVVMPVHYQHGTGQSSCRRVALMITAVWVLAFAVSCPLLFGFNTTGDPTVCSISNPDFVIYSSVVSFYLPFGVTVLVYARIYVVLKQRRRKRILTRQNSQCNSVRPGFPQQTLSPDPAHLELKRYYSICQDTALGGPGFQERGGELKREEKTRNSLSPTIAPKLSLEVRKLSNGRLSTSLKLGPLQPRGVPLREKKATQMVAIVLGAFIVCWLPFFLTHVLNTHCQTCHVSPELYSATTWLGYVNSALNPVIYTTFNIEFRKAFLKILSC
Sigma non-opioid intracellular receptor 1, sequence (Q60492 whole entry): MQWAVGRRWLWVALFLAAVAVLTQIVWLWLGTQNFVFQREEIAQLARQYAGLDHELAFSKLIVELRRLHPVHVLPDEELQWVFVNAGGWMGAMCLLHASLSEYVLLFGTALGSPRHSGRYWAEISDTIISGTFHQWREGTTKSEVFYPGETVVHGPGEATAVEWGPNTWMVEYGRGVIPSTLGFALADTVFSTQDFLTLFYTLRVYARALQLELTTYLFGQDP

Row | Structure (SMILES) | Ratio Ki [1] | Ki [2] [nM] | Ratio Ki [3] | Ki [4] [nM] | Ki [5] [nM] | Ki [6] [nM] | Ki [7] [nM] | Stability [8] | Ki [9] [nM] | Ki [10] [nM]
1 | Fc1ccc(C(SCCN2CCN(Cc3ccc(Cl)cc3)CC2)c2ccc(F)cc2)cc1 | > 100 | 7410 | > 100 | 19.3 | 905 |  |  |  |  | 
2 | OC(Cc1ccccc1)CN1CCN(CCSC(c2ccc(F)cc2)c2ccc(F)cc2)CC1 (stereo unspecified) | > 100 |  | > 100 |  |  |  |  |  |  | 
3 | Fc1ccc(C(SCCN2CCN(Cc3ccccc3)CC2)c2ccc(F)cc2)cc1 | > 100 | 8240 | > 100 | 7.4 | 949 |  |  |  |  | 
4 | O=C(CSC(c1ccc(F)cc1)c1ccc(F)cc1)N1CCN(Cc2ccc(Cl)cc2)CC1 | > 100 |  | > 100 | 58.7 | 2200 |  |  |  |  | 
5 | CC(O)CN1CCN(CC[S+]([O-])C(c2cccc(Cl)c2)c2cccc(Cl)c2)CC1 (stereo unspecified) | > 100 | > 50000 | > 100 | 403 | 58900 |  |  |  |  | 
6 | c1ccc(CCCN2CCN(CCSC(c3ccccc3)c3ccccc3)CC2)cc1 | > 100 |  | > 100 |  |  |  |  |  |  | 
7 | CCc1cc(Cl)c(OC)c(C(=O)NC[C@@H]2CCCN2CC)c1O [ETICLOPRIDE] |  |  |  |  |  | 70.4 | 0.26 |  |  | 
8 | CC(O)CN1CCN(C(=O)C[S+]([O-])C(c2cccc(Cl)c2)c2cccc(Cl)c2)CC1 (stereo unspecified) | > 100 | > 50000 | > 100 | 1380 |  |  |  |  |  | 
9 | CC(O)CN1CCN(CC[S+]([O-])C(c2ccccc2)c2ccccc2)CC1 (stereo unspecified) | > 100 |  | > 100 |  |  |  |  |  |  | 
10 | CCCN1CCN(C(=O)C[S+]([O-])C(c2ccc(F)cc2)c2ccc(F)cc2)CC1 (stereo unspecified) | > 100 |  | > 100 | 279 | 14500 |  |  |  |  | 
11 | [O-][S+](CCN1CCN(Cc2ccc(Cl)cc2)CC1)C(c1ccc(F)cc1)c1ccc(F)cc1 (stereo unspecified) | > 100 | > 50000 | > 100 | 7.62 | 4940 |  |  | Unstable |  | 
12 | CC(O)CN1CCN(CCSC(c2ccccc2)c2ccccc2)CC1 (stereo unspecified) | > 100 |  | > 100 |  |  |  |  |  |  | 
13 | O=C(C[S+]([O-])C(c1ccc(F)cc1)c1ccc(F)cc1)N1CCN(Cc2ccc(Cl)cc2)CC1 (stereo unspecified) | > 100 | 63500 | > 100 | 56.3 | 9460 |  |  |  |  | 
14 | O=C(C[S+]([O-])C(c1ccc(F)cc1)c1ccc(F)cc1)N1CCN(CCCc2ccccc2)CC1 (stereo unspecified) | > 100 | 12000 | > 100 | 37.6 | 1320 |  |  | Unstable |  | 
15 | CCCCN1C2CCC1CC(OC(c1ccc(F)cc1)c1ccc(F)cc1)C2 (stereo unspecified) |  | 1670 |  | 10.5 |  | 583 | 68.1 |  | 34.4 | 2.4
16 | O=C(CSC(c1ccc(F)cc1)c1ccc(F)cc1)N1CCN(Cc2ccc(F)cc2)CC1 | > 100 |  | > 100 | 53.7 | 6210 |  |  |  |  | 

Row | Structure (SMILES) | Ratio Ki [1] | Ki [2] [nM] | Ratio Ki [3] | Ki [4] [nM] | Ki [5] [nM] | Ki [6] [nM] | Ki [7] [nM] | Stability [8] | Ki [9] [nM] | Ki [10] [nM]
17 | O=C(C[S+]([O-])C(c1ccc(F)cc1)c1ccc(F)cc1)N1CCN(Cc2ccc(F)cc2)CC1 (stereo unspecified) | > 100 |  | > 100 | 74.3 | 23600 |  |  | Unstable |  | 
18 | CCCN1CCN(C(=O)CSC(c2ccc(F)cc2)c2ccc(F)cc2)CC1 | > 100 |  | > 100 | 277 | 5970 |  |  |  |  | 
19 | Fc1ccc(C(SCCN2CCN(Cc3ccc(C(F)(F)F)cc3)CC2)c2ccc(F)cc2)cc1 | > 100 | 15400 | > 100 | 26.6 | 2020 |  |  |  |  | 
20 | Fc1ccc(CN2CCN(CCSC(c3ccc(F)cc3)c3ccc(F)cc3)CC2)cc1 | > 100 | 6850 | > 100 | 4.98 | 463 |  |  |  |  | 
21 | CC(O)CN1CCN(C(=O)CSC(c2cccc(Cl)c2)c2cccc(Cl)c2)CC1 (stereo unspecified) | > 100 | > 50000 | > 100 | 915 |  |  |  |  |  | 
22 | [O-][S+](CCN1CCN(CCCc2ccccc2)CC1)C(c1ccccc1)c1ccccc1 (stereo unspecified) | > 100 |  | > 100 |  | 7360 |  |  |  |  | 
23 | [O-][S+](CCN1CCN(Cc2ccccc2)CC1)C(c1ccc(F)cc1)c1ccc(F)cc1 (stereo unspecified) | > 100 | 45700 | > 100 | 27.2 | 11200 |  |  |  |  | 
24 | Fc1ccc(C(SCCN2CCN(CCCc3ccccc3)CC2)c2ccc(F)cc2)cc1 | > 100 |  | > 100 |  |  |  |  |  |  | 
25 | [O-][S+](CCN1CCN(CC(O)Cc2ccccc2)CC1)C(c1ccccc1)c1ccccc1 (stereo unspecified) | > 100 |  | > 100 |  |  |  |  | Unstable |  | 
26 | [O-][S+](CCN1CCN(Cc2ccc(C(F)(F)F)cc2)CC1)C(c1ccc(F)cc1)c1ccc(F)cc1 (stereo unspecified) | > 100 | > 50000 | > 100 | 39.4 | 6800 |  |  | Unstable |  | 
27 | CC(O)CN1CCN(C(=O)C[S+]([O-])C(c2ccc(F)cc2)c2ccc(F)cc2)CC1 (stereo unspecified) | > 100 |  | > 100 | 752 | 32800 |  |  |  |  | 
28 | CC(O)CN1CCN(C(=O)CSC(c2ccc(F)cc2)c2ccc(F)cc2)CC1 (stereo unspecified) | > 100 |  | > 100 | 214 | 11400 |  |  | Unstable |  | 
29 | CC(O)CN1CCN(CCSC(c2cccc(Cl)c2)c2cccc(Cl)c2)CC1 (stereo unspecified) | > 100 | 31300 | > 100 | 143 | 10800 |  |  |  |  | 
30 | [O-][S+](CCN1CCN(Cc2ccc(F)cc2)CC1)C(c1ccc(F)cc1)c1ccc(F)cc1 (stereo unspecified) | > 100 | > 50000 | > 100 | 9.67 | 8520 |  |  | Unstable |  | 
31 | O=C(CSC(c1ccc(F)cc1)c1ccc(F)cc1)N1CCN(CCCc2ccccc2)CC1 | > 100 | 20200 | > 100 | 28.6 | 3170 |  |  |  |  | 
